Measured values taken from ChEMBL document CHEMBL4270573, “Novel nicotinoyl pyrazoline derivates bearing N-methyl indole moiety as antitumor agents: Design, synthesis and evaluation” (Eur J Med Chem, 2018).
Active and inactive are the calls of the source. No cut-off for these calls is given here.

Columns and labels:
HeLa [1] = experiment: Cell cycle arrest in human HeLa cells assessed as accumulation at G2/M phase after 6 to 24 hrs by propidium iodide staining based flow cytometric analysis; type: functional
In short: (§1)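 HepG2 and HeLa cells were exposed to 0, 0.020, 0.040, 0.060, 0.080 or 0.10 µM for 6, 12 or 24 h. DNA content was stained with propidium iodide and analysed by flow cytometry to give the percentage of cells in G0/G1, S and G2/M phases; sub-G1 cells were also recorded.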

HepG2 [2] = experiment: Cell cycle arrest in human HepG2 cells assessed as accumulation at G2/M phase after 6 to 24 hrs by propidium iodide staining based flow cytometric analysis; type: functional; in short: as §1
HeLa [3] = experiment: Cell cycle arrest in human HeLa cells assessed as accumulation at G0/G1 phase at 0.060 uM after 24 hrs by propidium iodide staining based flow cytometric analysis (reference value: 66.26%); type: functional; in short: as §1
HeLa [4] = experiment: Cell cycle arrest in human HeLa cells assessed as accumulation at G0/G1 phase at 0.10 uM after 24 hrs by propidium iodide staining based flow cytometric analysis (reference value: 66.26%); type: functional; in short: as §1
HepG2 [5] = experiment: Cell cycle arrest in human HepG2 cells assessed as accumulation at G0/G1 phase at 0.040 uM after 24 hrs by propidium iodide staining based flow cytometric analysis (reference value: 55.63%); type: functional; in short: as §1
HepG2 [6] = experiment: Cell cycle arrest in human HepG2 cells assessed as accumulation at G0/G1 phase at 0.060 uM after 24 hrs by propidium iodide staining based flow cytometric analysis (reference value: 55.63%); type: functional; in short: as §1
HepG2 [7] = experiment: Cell cycle arrest in human HepG2 cells assessed as accumulation at S phase at 0.060 uM after 24 hrs by propidium iodide staining based flow cytometric analysis (reference value: 20.40%); type: functional; in short: as §1
HepG2 [8] = experiment: Cell cycle arrest in human HepG2 cells assessed as accumulation at G0/G1 phase at 0.080 uM after 24 hrs by propidium iodide staining based flow cytometric analysis (reference value: 55.63%); type: functional; in short: as §1
HepG2 [9] = experiment: Cell cycle arrest in human HepG2 cells assessed as accumulation at G2/M phase at 0.080 uM after 24 hrs by propidium iodide staining based flow cytometric analysis (reference value: 20.17%); type: functional; in short: as §1
HepG2 [10] = experiment: Cell cycle arrest in human HepG2 cells assessed as accumulation at S phase at 0.10 uM after 24 hrs by propidium iodide staining based flow cytometric analysis (reference value: 20.40%); type: functional; in short: as §1
HeLa [11] = experiment: Induction of apoptosis in human HeLa cells assessed as early apoptotic cells at 0.020 uM after 24 hrs by Annexin V-FITC/propidium iodide staining based flow cytometric analysis (reference value: 6.17%); type: functional
In short: (§2)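 HepG2 and HeLa cells were exposed to 0, 0.02, 0.040, 0.060, 0.080 and 0.10 µM for 6, 12 and 24 h. Cells were double-stained with Annexin V-FITC/PI and read by flow cytometry. Apoptotic rate was the percentage of FITC-positive cells, counting early plus late apoptotic.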

HeLa [12] = experiment: Induction of apoptosis in human HeLa cells assessed as early apoptotic cells at 0.10 uM after 24 hrs by Annexin V-FITC/propidium iodide staining based flow cytometric analysis (reference value: 6.17%); type: functional; in short: as §2
HepG2 [13] = experiment: Induction of apoptosis in human HepG2 cells assessed as early apoptotic cells at 0.020 uM after 24 hrs by Annexin V-FITC/propidium iodide staining based flow cytometric analysis (reference value: 2.31%); type: functional; in short: as §2
HepG2 [14] = experiment: Induction of apoptosis in human HepG2 cells assessed as late apoptotic cells at 0.020 uM after 24 hrs by Annexin V-FITC/propidium iodide staining based flow cytometric analysis (reference value: 2.93%); type: functional; in short: as §2
HepG2 [15] = experiment: Induction of apoptosis in human HepG2 cells assessed as early apoptotic cells at 0.040 uM after 24 hrs by Annexin V-FITC/propidium iodide staining based flow cytometric analysis (reference value: 2.31%); type: functional; in short: as §2
HepG2 [16] = experiment: Induction of apoptosis in human HepG2 cells assessed as late apoptotic cells at 0.040 uM after 24 hrs by Annexin V-FITC/propidium iodide staining based flow cytometric analysis (reference value: 2.93%); type: functional; in short: as §2
HepG2 [17] = experiment: Induction of apoptosis in human HepG2 cells assessed as viable cells at 0.040 uM after 24 hrs by Annexin V-FITC/propidium iodide staining based flow cytometric analysis (reference value: 94.5%); type: functional; settings: HepG2, 24 h, read-out: Activity; in short: as §2
HepG2 [18] = experiment: Induction of apoptosis in human HepG2 cells assessed as viable cells at 0.10 uM after 24 hrs by Annexin V-FITC/propidium iodide staining based flow cytometric analysis (reference value: 94.5%); type: functional; settings: HepG2, 24 h, read-out: Activity; in short: as §2
Mus musculus [19] = experiment: Toxicity in nude mouse xenografted with human HeLa cells assessed as body weight loss at 10 to 20 mg/kg, ip after 14 days; type: organism-based; settings: in vivo, 336 h
Mus musculus [20] = experiment: Toxicity in nude mouse xenografted with human HeLa cells assessed as change in mouse spleen weight at 10 to 20 mg/kg, ip after 14 days; type: organism-based; settings: in vivo, 336 h
Mus musculus [21] = experiment: Toxicity in nude mouse xenografted with human HeLa cells assessed as change in mouse liver weight at 10 to 20 mg/kg, ip after 14 days; type: organism-based; settings: in vivo, 336 h
Bos taurus = organism: Bos taurus; experiment: Inhibition of colchicine binding to calf brain tubulin preincubated for 1 hr followed by colchicine addition measured after 1 hr by UPLC-MS/MS analysis
Tubulin (Homo sapiens) [22] = target: T1, Tubulin (Homo sapiens) (UniProt P68371+Q9H4B7+P0DPH7+P68366+Q13509+Q71U36+P04350+Q3ZCM7+P07437+P68363+Q9BQE3+Q6PEY2+Q13885+Q9BVA1+Q9BUF5); experiment: Inhibition of tubulin polymerization in human HepG2 cells assessed as multinucleated cell formation at 0.04 to 0.1 uM after 12 hrs by DAPI staining based immunofluorescence confocal laser scanning microscopic analysis
Tubulin (Homo sapiens) [23] = target: T1, Tubulin (Homo sapiens); experiment: Inhibition of tubulin polymerization in human HepG2 cells assessed as abnormal mitotic spindle formation at 0.04 to 0.1 uM after 12 hrs by DAPI staining based immunofluorescence confocal laser scanning microscopic analysis; type: cell-based
HeLa [24] = experiment: Antitumor activity against human HeLa cells xenografted in nude mouse assessed as relative tumor growth inhibition at 20 mg/kg, ip after 14 days (reference value: 59.92%); type: functional; settings: 336 h, read-out: TGI
HeLa [25] = experiment: Antitumor activity against human HeLa cells xenografted in nude mouse assessed as loose and irregular arrangement of tumor cells at 10 to 20 mg/kg, ip after 14 days by hematoxylin and eosin staining based microscopic analysis; type: functional, organism-based
In short: (§3)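 Excised tumours and heart, liver, kidney and spleen were H&E-stained and examined microscopically. Tumour scoring covered cell arrangement and necrosis. Organ scoring covered inflammatory infiltration, edema, necrosis and cell morphology.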

Mus musculus [26] = experiment: Cardiotoxicity in nude mouse xenografted with human HeLa cells assessed as cellular inflammatory infiltration in heart at 10 to 20 mg/kg, ip after 14 days by hematoxylin and eosin staining based microscopic analysis; type: toxicity, organism-based; settings: in vivo, 336 h; in short: as §3
Mus musculus [27] = experiment: Nephrotoxicity in nude mouse xenografted with human HeLa cells assessed as necrosis in kidney at 10 to 20 mg/kg, ip after 14 days by hematoxylin and eosin staining based microscopic analysis; type: toxicity, organism-based; settings: in vivo, 336 h

COc1cccc(C2=NN(C(=O)c3ccc(C)nc3)C(c3cn(C)c4ccc(OC)cc34)C2)c1 (stereo not drawn)
Activity (HeLa [1]): Dose-dependent effect
Activity (HepG2 [2]): Dose-dependent effect
Activity (HeLa [3]): 8.57%
Activity (HeLa [4]): 6.19%
Activity (HepG2 [5]): 28.39%
Activity (HepG2 [6]): 15.79%
Activity (HepG2 [7]): 22.17%
Activity (HepG2 [8]): 7.81%
Activity (HepG2 [9]): 50.73%
Activity (HepG2 [10]): 27.64%
Activity (HeLa [11]): 3.24%
Activity (HeLa [12]): 32.8%
Activity (HepG2 [13]): 3.18%
Activity (HepG2 [14]): 3.18%
Activity (HepG2 [15]): 7.34%
Activity (HepG2 [16]): 6.24%
viability at 0.04 µM (HepG2 [17]): 84.2%
viability at 0.1 µM (HepG2 [18]): 70.7%
Activity (Mus musculus [19]): Non-Toxic
Activity (Mus musculus [20]): Non-Toxic
Activity (Mus musculus [21]): Non-Toxic
inhibition (Bos taurus): Active
inhibition (Tubulin (Homo sapiens) [22]): Active
inhibition (Tubulin (Homo sapiens) [23]): Active
inhibition in vivo at 20 mg/kg (HeLa [24]): 61.5%
Activity (HeLa [25]): Active
Activity (Mus musculus [26]): Non-Toxic
Activity (Mus musculus [27]): Non-Toxic
